Experimental data: ChEMBL document CHEMBL2311371, “Effects of fluorines on nonsecosteroidal vitamin D receptor agonists” (2013)

Experiments:
[1] = test system: HL-60; assay: Induction of human HL60 cell differentiation after 4 days by WST-8 assay relative to 1.25-OH2 D3; assay type: functional
How it was run: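 HL-60 cells seeded 2×10^5 cells/mL in RPMI-1640 with 10% heat-inactivated FBS and antibiotics, 37 °C, 5% CO2. Cultured 4 days with 10^-10 to 10^-7 M compound. On the final day, PMA (final 100 ng/mL) plus WST-8 (final 20%) added for 90 min; absorbance change read at 450 nm. EC50 expressed as ratio to 1,25(OH)2D3 (set 100%).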

[2] = target: T1, Vitamin D3 receptor (Homo sapiens) (UniProt P11473); assay: Agonist activity at VDR in human MG-63 cells assessed as osteocalcin production compound incubated for 8 hrs measured after 4 days by EIA relative to 1,25(OH)2D3; assay type: cell-based
T1 sequence (whole entry): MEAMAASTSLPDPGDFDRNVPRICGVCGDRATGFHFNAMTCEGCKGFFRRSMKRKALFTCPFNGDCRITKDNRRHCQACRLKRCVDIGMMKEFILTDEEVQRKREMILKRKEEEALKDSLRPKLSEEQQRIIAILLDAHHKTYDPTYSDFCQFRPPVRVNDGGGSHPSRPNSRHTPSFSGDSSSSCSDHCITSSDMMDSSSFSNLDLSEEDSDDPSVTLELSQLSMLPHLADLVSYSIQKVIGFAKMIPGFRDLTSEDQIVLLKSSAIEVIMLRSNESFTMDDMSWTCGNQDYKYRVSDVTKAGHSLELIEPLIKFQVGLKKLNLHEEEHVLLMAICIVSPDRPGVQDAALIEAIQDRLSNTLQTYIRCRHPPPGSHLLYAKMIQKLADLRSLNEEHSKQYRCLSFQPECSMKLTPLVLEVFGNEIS
How it was run: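 MG-63 cells seeded 2×10^3/well in serum-free MEM, 24 h at 37 °C, 5% CO2; washed and switched to 5% DCC-FBS/MEM. Serial dilutions 10^-7 to 10^-11 mol/L (0.1% DMSO) applied 8 h, then medium replaced and culture continued 4 days. Gla-type osteocalcin in supernatant measured by EIA at 450 nm against standards. EC50 expressed as ratio to 1,25(OH)2D3 (set 100%).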

[3] = target: T1, Vitamin D3 receptor (Homo sapiens); assay: Agonist activity at VDR in human MG-63 cells assessed as transcriptional activation of osteopontin gene after 3 days by luciferase reporter gene assay relative to 1,25(OH)2D3; assay type: cell-based
How it was run: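 MG-63 cells seeded 2×10^3/well, 24 h at 37 °C, 5% CO2. Cotransfected with VDRE-luciferase construct (three osteopontin-promoter VDRE repeats, 0.05 µg) plus pRL-SV40 (0.001 µg) by lipofection. Kept 8 h in MEM with 5% DCC-FBS, then dosed 10^-7 to 10^-11 mol/L (0.1% DMSO) for 3 days. Dual-luciferase readout on lysates. EC50 expressed as ratio to 1,25(OH)2D3 (set 100%).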

SMILES	Activity [2] [%]	Activity [3] [%]	Activity [1] [%]
CCC(CC)(c1ccc(CCC(O)(C(F)(F)F)C(F)(F)F)c(C)c1)c1ccc(OC[C@@H](O)CCC(=O)[O-])c(C)c1.[Na+]	429	91	106
CCC(CC)(c1ccc(OCC(O)CO)c(C)c1)c1ccc(OCC(O)C(C)(C)C)c(C)c1 (centres undefined) [LG-190178]	185		71

Continued, in another order:

Activity [2] [%]	Activity [3] [%]	SMILES	Activity [1] [%]
3750	592	CCC(CC)(c1ccc(/C=C/C(O)(C(F)(F)F)C(F)(F)F)c(C)c1)c1ccc(OC[C@@H](O)CCC(=O)[O-])c(C)c1.[Na+]	252
447	105	CCC(O)(/C=C/c1ccc(C(CC)(CC)c2ccc(OC[C@@H](O)CCC(=O)[O-])c(C)c2)cc1C)CC.[Na+]	126
546	30	CCC(CC)(c1ccc(C#CC(O)(C(F)(F)F)C(F)(F)F)c(C)c1)c1ccc(OC[C@@H](O)CCC(=O)[O-])c(C)c1.[Na+]	227
